Experimental data published in publication PMC3329872 (Bioorganic & medicinal chemistry letters, 2012).
Where “and” joins values, the source holds several entries; their conditions need not be identical. Equal values may be shown once. Entries after “also recorded” stand apart in the source; their conditions may differ. Read-outs that look alike come from different tables or passages of the source.

What was measured:
[1] = biological target: T1, trypsin (Bos taurus, UniProt P00760); test: Trypsin enzymatic inhibition assay; format: biochemical
T1 sequence (P00760 24-246): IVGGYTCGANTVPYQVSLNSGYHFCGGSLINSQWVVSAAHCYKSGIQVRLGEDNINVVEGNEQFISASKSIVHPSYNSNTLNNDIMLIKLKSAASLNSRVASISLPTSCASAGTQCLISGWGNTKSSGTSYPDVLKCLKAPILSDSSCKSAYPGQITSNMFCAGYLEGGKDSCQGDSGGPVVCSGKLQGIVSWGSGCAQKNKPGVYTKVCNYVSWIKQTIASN
Method in brief: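 Chromogenic substrate level was chosen from the Km determination. Rate of absorbance change at 405 nm was recorded immediately after enzyme addition. Velocities at various inhibitor concentrations were fitted to a 4-parameter logistic equation.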

[2] = tested on: U87 glioma cells; test: Cell death assay: lactate dehydrogenase; format: cell-based; conditions: LDH assay, human U87 glioma cells; concentration and time given in the cell
Method in brief: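 U87 glioma cells plated at ten thousand per well and exposed to test compound for 24–48 h at 37°C, 5% CO2. Cell death read as cytosolic LDH released from dying cells, measured with a commercial LDH kit per the manufacturer's protocol.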

[3] = biological target: T2, plasmin (Homo sapiens, UniProt P00747); test: Plasmin enzymatic inhibition assay; format: biochemical
T2 sequence (P00747 581-810 limits assumed, species assumed): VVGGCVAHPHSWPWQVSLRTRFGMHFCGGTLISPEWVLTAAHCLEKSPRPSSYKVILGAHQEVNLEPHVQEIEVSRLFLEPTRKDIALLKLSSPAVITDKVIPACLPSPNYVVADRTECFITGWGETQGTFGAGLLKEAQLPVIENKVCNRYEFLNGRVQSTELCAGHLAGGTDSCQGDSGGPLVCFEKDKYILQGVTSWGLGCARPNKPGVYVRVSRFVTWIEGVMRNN
T2 sequence (P00747 97-580 partner limits assumed, species assumed): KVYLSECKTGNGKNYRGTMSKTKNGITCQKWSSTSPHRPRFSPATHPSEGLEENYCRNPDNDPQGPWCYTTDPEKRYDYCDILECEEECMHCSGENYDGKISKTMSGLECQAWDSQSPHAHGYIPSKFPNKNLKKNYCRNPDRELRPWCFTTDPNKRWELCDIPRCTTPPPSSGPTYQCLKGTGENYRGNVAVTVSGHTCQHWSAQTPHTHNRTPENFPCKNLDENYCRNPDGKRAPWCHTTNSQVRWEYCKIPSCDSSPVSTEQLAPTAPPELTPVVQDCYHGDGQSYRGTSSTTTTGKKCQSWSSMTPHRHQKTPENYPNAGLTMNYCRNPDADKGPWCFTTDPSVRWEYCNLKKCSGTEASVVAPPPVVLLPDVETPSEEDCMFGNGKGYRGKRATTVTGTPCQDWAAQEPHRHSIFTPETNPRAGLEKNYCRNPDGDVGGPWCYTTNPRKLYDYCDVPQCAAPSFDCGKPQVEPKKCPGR

[4] = biological target: tPA (Homo sapiens, UniProt P00750); conditions: read-out: tPA IC50; cited from earlier work
Chain of tPA (P00750 36-562, species assumed): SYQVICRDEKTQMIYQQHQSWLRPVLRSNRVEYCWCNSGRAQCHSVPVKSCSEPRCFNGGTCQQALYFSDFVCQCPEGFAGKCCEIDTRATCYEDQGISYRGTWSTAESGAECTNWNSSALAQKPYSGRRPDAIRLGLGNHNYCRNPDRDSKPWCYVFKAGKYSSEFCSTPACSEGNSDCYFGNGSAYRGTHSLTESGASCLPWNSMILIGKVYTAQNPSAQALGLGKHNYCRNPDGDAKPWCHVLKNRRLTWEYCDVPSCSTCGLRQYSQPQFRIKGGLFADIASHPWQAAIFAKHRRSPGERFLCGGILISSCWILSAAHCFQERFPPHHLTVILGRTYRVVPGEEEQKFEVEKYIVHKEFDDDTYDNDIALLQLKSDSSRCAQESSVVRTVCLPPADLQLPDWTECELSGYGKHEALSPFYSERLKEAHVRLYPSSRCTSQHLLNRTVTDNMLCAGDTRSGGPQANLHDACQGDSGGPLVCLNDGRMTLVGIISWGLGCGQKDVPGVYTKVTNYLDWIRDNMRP

[5] = biological target: T2, plasmin; conditions: read-out: plasmin IC50; cited from earlier work
[6] = tested on: human malignant glioma cells; conditions: cited from earlier work
[7] = read-out: Plasmin IC50, 22°C, pH 7.4, substrate tosyl-Gly-Pro-Lys-pNA

IC50 [1]	IC50 [3, 7]	IC50 [3]	Compound	Cytoxicity [2]	IC50 [4]	IC50 [5]	concentration causing caspase-independent, non-apoptotic cell death [6]
> 250 µM	–	–	N=C(N)c1nc(Cl)c(NCC(=O)OCc2ccccc2)nc1N [Compound 11]	cytotoxic and 50% cytotoxic at 250μM by 72h	–	–	–
> 250 µM	> 150 µM	–	NC(=O)c1nc(Cl)c(NCC(=O)OCc2ccccc2)nc1N [Compound 12]	Not cytotoxic	–	–	–
> 250 µM	–	–	NC(N)=NC(=O)c1nc(Cl)c(NCC(=O)OCc2ccccc2)nc1N [Compound 14]	cytotoxic and 50% cytotoxic at 100μM by 24h	–	–	–
> 250 µM	–	–	N=C(N)NC(=O)c1nc(Cl)c(N)nc1N [amiloride, 3,5 diamino-6-chloro-N-(diaminomethylene) pyrazinecarboximide]	50% cytotoxic at 250μM by 24h	> 1000 µM	> 1000 µM	~ 200 μM

More lines, now with the values behind:

Compound	IC50 [1]	IC50 [3, 7]	IC50 [3]	Cytoxicity [2]	IC50 [4]	IC50 [5]	concentration causing caspase-independent, non-apoptotic cell death [6]
N/C(=N\O)c1nc(Cl)c(NCC(=O)OCc2ccccc2)nc1N [Compound 7]	> 250 µM	–	–	Not cytotoxic	–	–	–
N=C(N)c1nc(Cl)c(NCC(=O)O)nc1N [Compound 2]	> 250 µM	> 250 µM	–	do not demonstrate glioma cytotoxicity; also recorded: Not cytotoxic	–	–	–
N/C(=N\O)c1ncc(NCC(=O)O)nc1N [Compound 8-H]	> 250 µM	–	230 µM	Not cytotoxic	–	–	–
NC(N)=NC(=O)c1ncc(NCC(=O)O)nc1N [Compound 1-H]	> 250 µM	–	–	Not cytotoxic	–	–	–
N=C(N)c1ncc(NCC(=O)O)nc1N [Compound 2-H]	> 250 µM	–	–	Not cytotoxic	–	–	–
N=C(N)NC(=O)c1nc(Cl)c(NCC(=O)O)nc1N [Compound 1]	> 250 µM	–	–	do not demonstrate glioma cytotoxicity; also recorded: Not cytotoxic	–	–	–
N/C(=N\O)c1nc(Cl)c(NCC(=O)O)nc1N [Compound 8]	> 250 µM	–	–	Not cytotoxic	–	–	–
